# Measurements from different studies.
# Compare with care: the assays were run in different laboratories.
# Target: Mitogen-activated protein kinase 10 (MAPK10, Homo sapiens, UniProt P53779)
SMILES,test,conditions,remaining binding [%]
N[C@H]1CCN(c2nccc(-c3cnn4ncccc34)n2)C1,binding,1 µM,60
c1cncc(-c2cccc(Nc3nccc(NC4CCCCC4)n3)c2)c1,"binding, competition with immobilised ligand",10 µM,51
CN(CCCC(F)(F)F)c1nccc(-c2cnn3ncccc23)n1,binding,1 µM,97
Cc1cnc(Nc2ccc(C(=O)N3CCC(N4CCCC4)CC3)cc2)nc1-c1cc2ccccc2s1,"binding, competition with immobilised ligand",1 µM,8.6
COc1cnc(Nc2cccc(S(N)(=O)=O)c2)nc1N1CCN(c2ccccc2)CC1,"binding, competition with immobilised ligand",1 µM,83
O=C(NCCCN1CCOCC1)c1ccc(Nc2nccc(-c3cc4ccccc4s3)n2)cc1,"binding, competition with immobilised ligand",1 µM,15
CC1CCCN1c1nccc(-c2cnn3ncccc23)n1 (stereo not drawn),binding,1 µM,79
C[C@@H]1CN(c2ccc3ncc(-c4ccc5[nH]nc(C6CC6)c5c4)n3n2)C[C@H](C)O1,"binding, competition with immobilised ligand",50 nM,85
CCC(=O)N[C@H]1CC[C@@H](C(=O)N(C)c2ccc(-c3nc4ccccc4o3)cc2)C1,"cell-free assay, competition with immobilised ligand",1 µM,85
COc1ccnn2ncc(-c3ccnc(N(C)C)n3)c12,binding,1 µM,80
O=C(c1ccc(Nc2ncc(Cl)c(-c3ccc(Cl)s3)n2)cc1)N1CCC(N2CCCC2)CC1,"binding, competition with immobilised ligand",1 µM,1.1
Cc1cnn2ncc(-c3ccnc(N(C)C)n3)c2c1,binding,1 µM,71
O=C1CCc2cc(Nc3cc(OC4CCOCC4)c([N+](=O)[O-])cc3Cl)ccc2N1,"cell-free assay, competition with immobilised ligand",1 µM,98
Nc1ncc2c(n1)-c1c([nH]c3ccc(C#CC4CC4)cc13)CCCC2,"binding, competition with immobilised ligand",1 µM,76
O=C(N[C@H]1CCCCC/C=C\C2C[C@@]2(C(=O)O)NC(=O)[C@@H]2C[C@@H](Oc3ccncc3)CN2C1=O)OC1CCCC1 (stereo partly drawn),"binding, competition with immobilised ligand",1 µM,81
O=C(NCC1CCOCC1)c1n[nH]cc1NC(=O)c1c(F)cccc1F,"binding, competition with immobilised ligand",1 µM,31
CO[C@H]1CC[C@H](CNc2ccc(S(=O)(=O)NC(=O)c3ccc(N4CCN(CC5=C(c6ccc(Cl)cc6)CC(C)(C)CC5)CC4)cc3Oc3cnc4[nH]ccc4c3)cc2[N+](=O)[O-])CC1,"cell-free assay, competition with immobilised ligand",1 µM,77
C[C@@H]1CCN(c2nccc(-c3cnn4ncccc34)n2)C1,binding,1 µM,34
CN(C)C(=O)Cn1cc(-c2nc([C@@](C)(c3ccc(-c4cnc(N)nc4)cc3)C3CC3)no2)cn1,"cell-free assay, competition with immobilised ligand",1 µM,94
c1cnn2ncc(-c3ccnc(N4CCC45COC5)n3)c2c1,binding,1 µM,27
CCOCCn1cc(C(=O)Nc2ccc(-n3nc(-c4cccnc4)cc3C(F)(F)F)cn2)ccc1=O,"cell-free assay, competition with immobilised ligand",1 µM,100
COc1ncc2cc3ccccc3nc2c1C#N,"cell-free assay, competition with immobilised ligand",5 µM,100
CC1=C(C#N)[C@@H](c2ccc3[nH]nc(C)c3c2)C(C#N)=C(c2ccc(Cl)cc2)N1,"cell-free assay, competition with immobilised ligand",1 µM,68.8
N#Cc1ccccc1CSc1nnc2c(n1)[nH]c1ccccc12,"binding, competition with immobilised ligand",10 µM,100
